In ChEMBL document CHEMBL4043167, “Identification of pyrazolopyrimidine arylsulfonamides as CC-chemokine receptor 4 (CCR4) antagonists” (Bioorg Med Chem, 2017):
≈ marks a conversion by molar mass, not a printed value. Calls of active or inactive are those of the source. No cut-off for these calls is given here.

What was measured:
[1] = biological target: T1, C-C chemokine receptor type 4 (Homo sapiens, UniProt P51679); assay: Antagonist activity at human recombinant CCR4 receptor expressed in CHO cell membranes by [35S]GTPgammaS binding assay; type: functional
T1 sequence (P51679 whole entry): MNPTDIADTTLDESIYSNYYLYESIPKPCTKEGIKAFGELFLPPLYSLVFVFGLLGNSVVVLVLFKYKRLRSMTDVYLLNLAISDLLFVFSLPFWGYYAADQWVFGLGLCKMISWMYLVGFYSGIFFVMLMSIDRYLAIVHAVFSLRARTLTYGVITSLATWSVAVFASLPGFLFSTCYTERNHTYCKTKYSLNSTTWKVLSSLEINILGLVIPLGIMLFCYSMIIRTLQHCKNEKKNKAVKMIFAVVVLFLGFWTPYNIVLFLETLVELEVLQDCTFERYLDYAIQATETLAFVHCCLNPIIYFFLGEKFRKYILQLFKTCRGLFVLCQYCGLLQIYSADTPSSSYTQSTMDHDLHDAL

[2] = Lipophilicity, log D of the compound by chromatographic analysis; type: physicochemical
Method in brief: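 Chromatographic logD measured at pH 7.4 (chromlogD7.4).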

[3] = Kinetic solubility of the compound by chemiluminescent nitrogen detection assay; type: physicochemical; conditions: read-out: Kinetic_solubility
[4] = biological target: T2, C-C chemokine receptor type 4 (Homo sapiens) (UniProt P51679); assay: (§1) Antagonist activity at CCR4 receptor in human whole blood assessed as F-actin polymerization after 30 mins by FACS-based flow cytometric analysis
T2 sequence (whole entry): T1 sequence (P51679 whole entry)

[5] = biological target: albumin (Homo sapiens, UniProt P02768); assay: Binding affinity to HSA; type: ADME; conditions: human serum albumin (HSA), read-out: PB (converted)
Sequence of albumin (P02768 whole entry): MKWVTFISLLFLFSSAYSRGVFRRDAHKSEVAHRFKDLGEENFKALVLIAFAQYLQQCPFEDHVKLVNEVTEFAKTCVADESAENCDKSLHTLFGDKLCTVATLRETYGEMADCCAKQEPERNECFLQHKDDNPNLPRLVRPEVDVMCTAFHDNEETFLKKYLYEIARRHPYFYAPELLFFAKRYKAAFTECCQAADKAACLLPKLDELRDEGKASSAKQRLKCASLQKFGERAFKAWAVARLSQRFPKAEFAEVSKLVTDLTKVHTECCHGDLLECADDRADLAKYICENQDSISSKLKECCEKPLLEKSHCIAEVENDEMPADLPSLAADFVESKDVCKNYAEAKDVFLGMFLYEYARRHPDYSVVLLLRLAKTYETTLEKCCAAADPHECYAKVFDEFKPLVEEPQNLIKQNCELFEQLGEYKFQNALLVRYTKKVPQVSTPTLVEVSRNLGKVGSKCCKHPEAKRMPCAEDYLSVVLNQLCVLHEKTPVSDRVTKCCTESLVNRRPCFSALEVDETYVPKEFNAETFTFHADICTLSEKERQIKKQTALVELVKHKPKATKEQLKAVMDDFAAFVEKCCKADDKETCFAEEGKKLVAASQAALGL

[6] = Oral bioavailability in Sprague Dawley (crl:CD(SD)) rat at 1 mg/kg by LCMS/MS method; type: ADME, organism-based; conditions: in vivo
Method in brief: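 Rat given an oral dose of 1 mg/kg, with a 1 mg/kg IV dose for comparison; oral bioavailability calculated.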

[7] = system: Rattus norvegicus; assay: Clearance in Sprague Dawley (crl:CD(SD)) rat at 1 mg/kg, iv by LCMS/MS method; type: ADME, organism-based; conditions: in vivo
Method in brief: (§2)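 Rat given a single IV dose of 1 mg/kg; blood clearance, half-life and volume of distribution derived from the IV profile.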

[8] = Volume of distribution at steady state in Sprague Dawley (crl:CD(SD)) rat at 1 mg/kg, iv by LCMS/MS method; type: ADME, organism-based; conditions: in vivo, read-out: Vdss; method in brief: as §2
[9] = Half life in Sprague Dawley (crl:CD(SD)) rat at 1 mg/kg, iv by LCMS/MS method; type: ADME, organism-based; conditions: in vivo; method in brief: as §2
[10] = Clearance in rat microsomes; type: ADME, Microsome
[11] = Clearance in dog microsomes; type: ADME, Canis lupus familiaris, Microsome
[12] = Clearance in human microsomes; type: ADME, Microsome
[13] = biological target: T1, C-C chemokine receptor type 4; assay: as §1; conditions: read-out: pA2 (converted)
[14] = Oral bioavailability in Beagle dog at 1 mg/kg by LCMS/MS method; type: ADME, organism-based, Canis lupus familiaris; conditions: in vivo
[15] = Volume of distribution at steady state in Beagle dog at 1 mg/kg by LCMS/MS method; type: ADME, organism-based, Canis lupus familiaris; conditions: in vivo, read-out: Vdss
[16] = Half life in Beagle dog at 1 mg/kg by LCMS/MS method; type: ADME, organism-based, Canis lupus familiaris; conditions: in vivo
[17] = system: Canis familiaris; assay: Clearance in Beagle dog at 0.5 mg/kg by LCMS/MS method; conditions: in vivo

Structure (SMILES) | IC50 [1] | chromatographic logD [2] | solubility kinetic [3] | also measured
COCCn1nc(OC)c2c(NS(=O)(=O)c3cccc(Cl)c3Cl)ncnc21 | 316 nM | 2.6 | ≥ 442 µM | –
COCCOc1nn(C)c2ncnc(NS(=O)(=O)c3cccc(Cl)c3Cl)c12 | 794 nM | 2.3 | ≥ 463 µM | –
CCNc1nc(NS(=O)(=O)c2cccc(Cl)c2Cl)c2c(OC)nn(C)c2n1 | 251 nM | 4.2 | 219 µM (≈ 94.5 µg/mL) | –
COc1nn(CC(N)=O)c2ncnc(NS(=O)(=O)c3cccc(Cl)c3Cl)c12 | 501 nM | 1.1 | ≥ 490 µM | –
COc1nn(C)c2nc(N(C)C)nc(NS(=O)(=O)c3cccc(Cl)c3Cl)c12 | 631 nM | 4 | ≥ 626 µM | –
COc1nn(C(C)C)c2ncnc(NS(=O)(=O)c3cccc(Cl)c3Cl)c12 | 251 nM | 4.5 | 404 µM (≈ 168 µg/mL) | –
COc1n[nH]c2ncnc(NS(=O)(=O)c3cccc(Cl)c3Cl)c12 | 158 nM | 1.8 | 402 µM (≈ 150 µg/mL) | –
COc1nn(C)c2nc(NCCN(C)C)nc(NS(=O)(=O)c3cccc(Cl)c3Cl)c12 | > 31600 nM | 1.4 | ≥ 444 µM | –
COc1nn(C)c2nc(NC3COC3)nc(NS(=O)(=O)c3cccc(Cl)c3Cl)c12 | 10000 nM | 2.2 | ≥ 712 µM | –
COc1cccc2c1c(NS(=O)(=O)c1cccc(Cl)c1Cl)nn2C | – | – | 288 µM (≈ 111 µg/mL) | pA2 [4]: inactive; fraction unbound [5]: 0.023; bioavailability [6]: 24%; clearance [7]: 17 mL/min/kg; Vd [8]: 0.5 L/kg; half-life [9]: 1.2 h
COc1nc(NS(=O)(=O)c2cccc(Cl)c2Cl)c2c(OC)nn(C)c2n1 | 794 nM | 1.9 | 148 µM (≈ 61.9 µg/mL) | –
COCCNc1nc(NS(=O)(=O)c2cccc(Cl)c2Cl)c2c(OC)nn(C)c2n1 | 7940 nM | 3.3 | ≥ 441 µM | –
Cn1ncc2c(NS(=O)(=O)c3cccc(Cl)c3Cl)ccnc21 | 12600 nM | 1.7 | ≥ 310 µM | –
COc1nn(C)c2nc(NC(C)C)nc(NS(=O)(=O)c3cccc(Cl)c3Cl)c12 | 3160 nM | 5.2 | ≥ 551 µM | –
COc1nn(C)c2cccc(NS(=O)(=O)c3cccc(Cl)c3Cl)c12 | 794 nM | 6.5 | 80 µM (≈ 30.9 µg/mL) | –
COc1nn(C)c2nc(N)nc(NS(=O)(=O)c3cccc(Cl)c3Cl)c12 | 316 nM | 2.4 | ≥ 649 µM | –

Structure (SMILES) | IC50 [1] | chromatographic logD [2] | solubility kinetic [3] | also measured
CCn1[nH]c2ncnc(NS(=O)(=O)c3cccc(Cl)c3Cl)c2c1=O | > 31600 nM | 1.2 | ≥ 383 µM | –
Cn1ncc2c(NS(=O)(=O)c3cccc(Cl)c3Cl)cccc21 | 3160 nM | 3.2 | 170 µM (≈ 60.6 µg/mL) | –
COc1nn(C)c2nc(C)nc(NS(=O)(=O)c3cccc(Cl)c3Cl)c12 | 631 nM | 3.4 | ≥ 557 µM | –
COc1nn(C2COC2)c2ncnc(NS(=O)(=O)c3cccc(Cl)c3Cl)c12 | 251 nM | 2.1 | 142 µM (≈ 61.1 µg/mL) | –
COc1ccc2c(cnn2C)c1NS(=O)(=O)c1cccc(Cl)c1Cl | 10000 nM | 5 | 175 µM (≈ 67.6 µg/mL) | –
CNC(=O)Cn1nc(OC)c2c(NS(=O)(=O)c3cccc(Cl)c3Cl)ncnc21 | 631 nM | 1.3 | ≥ 509 µM | –
O=S(=O)(Nc1ncnc2[nH]nc(O)c12)c1cccc(Cl)c1Cl | 15800 nM | 0.8 | ≥ 234 µM | –
COc1nn(CC(=O)O)c2ncnc(NS(=O)(=O)c3cccc(Cl)c3Cl)c12 | 200 nM | 0.8 | ≥ 483 µM | –
COc1nn(C)c2ncnc(NS(=O)(=O)c3cccc(Cl)c3Cl)c12 | 63.1 nM | 2.4 | ≥ 581 µM | CL [10]: 0.58 mL/min/g; CL [11]: 0.65 mL/min/g; CL [12]: < 0.53 mL/min/g; Kb [13]: > 6310 nM; fraction unbound [5]: 0.015; bioavailability [6]: 62%; clearance [7]: 2 mL/min/kg; Vd [8]: 0.3 L/kg; half-life [9]: 1.9 h; bioavailability [14]: 100%; Vd [15]: 0.3 L/kg; half-life [16]: 0.6 h; clearance [17]: 4 mL/min/kg
COc1ccc(COc2nc(Br)cnc2NS(=O)(=O)c2ccc(C)cc2)cc1OCCN(C)C | – | 3.1 | 309 µM (≈ 170 µg/mL) | –
COc1nn(CCN(C)C)c2ncnc(NS(=O)(=O)c3cccc(Cl)c3Cl)c12 | 3980 nM | 1.6 | 358 µM (≈ 159 µg/mL) | –
Cn1nc(NS(=O)(=O)c2cccc(Cl)c2Cl)c2ccccc21 | 2000 nM | 4.6 | 124 µM (≈ 44.2 µg/mL) | –
Cn1ncc2c(NS(=O)(=O)c3cccc(Cl)c3Cl)ncnc21 | 1260 nM | 1.7 | 476 µM (≈ 171 µg/mL) | –
CCOc1n[nH]c2ncnc(NS(=O)(=O)c3cccc(Cl)c3Cl)c12 | 794 nM | 2.3 | ≥ 438 µM | –
CNc1nc(NS(=O)(=O)c2cccc(Cl)c2Cl)c2c(OC)nn(C)c2n1 | 79.4 nM | 3.2 | 376 µM (≈ 157 µg/mL) | –
COc1nn(C)c2ncnc(NS(=O)(=O)c3ccc(Cl)s3)c12 | 79.4 nM | 1.6 | ≥ 538 µM | Kb [13]: > 6310 nM; fraction unbound [5]: 0.023
